Screening results (PubChem BioAssay)
PPC-1+TRAIL kill – PPC-1 cancer cell killing with TRAIL present; cell killing (% activity), % at 4 µM or 5 µM; AID 1443; hit rate 0.41% among 220,000; PPC-1 cells + TRAIL, ATPLite viability luminescence;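 active means cell killing above 50% in the first pass at 4 µM, then a duplicate retest at 5 µM averaging 50% or more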
STAT1 inh – reduces IFN-gamma driven STAT1 reporter signal; NIH 3T3 STAT1-luciferase reporter, luminescence; inhibition, % at 5.5 µM; hit rate 0.35% among 200,000;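 active means inhibition above a set limit, the mean inhibition across all tested compounds plus 3 SD, cut at about 34% in these data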
STAT3 inh – inhibitors of IL-6 induced STAT3 signaling; U3A cells, IL-6 STAT3-luciferase reporter, luminescence; host cell line lacks STAT1; inhibition, % at 5.5 µM; hit rate 0.89% among 190,000;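 active means inhibition above the mean inhibition across all screened compounds plus 3 SD, cut at about 44% in these data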
STAT3 activator – STAT3 signaling activation; activation (% of control), % at 5.6 µM; hit rate 0.91% among 190,000; U3A cells, IL-6 STAT3-luciferase reporter, luminescence; 100% = signal with IL-6 EC80 alone; AID 871;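 active means activation above the screen-wide mean of compound activation plus 3 SD, cut at about 130% in these data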
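Material: human STAT1-deficient U3A cells with stable STAT3-luciferase reporter / Probe or stimulus: IL-6 stimulus at 33 ng/mL final / Schedule: 1 h compound pre-exposure, 6 h IL-6 stimulation, 37 °C / Technique: luminescence / Read-out basis: percent of IL-6-only median luminescence / Control set: IL-6-only high control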
HSP90 refold inh – inhibitors of HSP90 luciferase refolding in rabbit reticulocyte lysate; luciferase refolding luminescence, 3 h; hit rate 0.91% among 290,000; inhibition, % at 5.6 µM;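 active means inhibition above the screen-wide mean plus 3 SD, computed separately per campaign, cut at about 16% in these data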;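 further: inhibitors lower the luminescence because luciferase stays unfolded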
C8 TRAIL sens – sensitizes caspase-8 expressing cells to TRAIL | inhibition (viability loss, TRAIL sensitization), % at 10 µM | AID 624354 | NB7+C8 cells + TRAIL, ATPlite viability luminescence | hit rate 1% among 360,000;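 active means compounds causing at least 50% loss of cell viability in the single-dose screen, relative to plate controls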
A number is an active result; n = inactive; x = not tested or not shown; ! = not confirmed by another sample. Shown are actives, neighbours in structure and some others; about 2.3% of the full set was active somewhere.

SMILES	PPC-1+TRAIL kill	STAT1 inh	STAT3 inh	STAT3 activator	HSP90 refold inh	C8 TRAIL sens
O=C(Oc1ccc(/C=N/Nc2ccccc2)cc1)c1ccccc1	n	n	n	n	n	n
O=S(=O)(Nc1nc2ccccc2nc1N1CCc2ccccc2C1)c1ccc(Br)cc1	56.4	n	n	n	16.8	61.0
COC(=O)c1c(-c2ccccc2)csc1NC1=NS(=O)(=O)c2ccccc21	n	n	n	n	n	73.5
O=C(O)CCCCCNC(=O)c1ccc(C(=O)NCCCCCC(=O)O)cc1	n	x	x	x	n	n
O=C1CCCCN1CCC(=O)N1CCCC(N2CCN(c3ccccc3)CC2)C1 (stereo not given)	x	x	x	x	n	n
O=C(Nc1ccc(OCC(F)(F)C(F)F)c(C(F)(F)F)c1)c1ccc(Cl)cc1	x	n	n	n	n	76.8
CCCOc1ccc(-c2cn3ccccc3n2)cc1[N+](=O)[O-]	n	n	n	n	n	62
COc1ccccc1C(=O)NC(=Nc1nc2ccccc2o1)NC(=O)c1ccccc1OC	n	n	n	135.6	n	71.5!
CCc1ccc(NC(=O)Nc2cccs2)cc1	n	n	n	n	n	54
C=CC(=O)N1C/C(=C/c2ccc(F)cc2)C(=O)/C(=C\c2ccc(F)cc2)C1	x	x	x	x	x	93
CC(C)CN1C(=O)c2ccc(C(=O)Nc3ccccn3)cc2C1=O	n	n	n	n	n	n
CC(=O)OCCCCON1C(=O)c2ccccc2C1=O	n	n	n	n	n	n
COc1ccc(C2C(C(=O)c3ccccc3)N3c4ccccc4C=CC3C2[N+](=O)[O-])cc1 (stereo not given)	n	n	n	133	n	n
COc1ccc(N2Cc3ccccc3C2=O)cc1	x	x	x	x	n	67.0
CS(=O)(=O)NCc1ccc(C(=O)O)cc1	n	n	n	n	n	n
COC(=O)c1ccc(COc2ccc3ccc(=O)oc3c2)o1	x	x	x	x	n	n
CCOc1ccc(C(=O)O/N=C(\N)c2ccccn2)cc1OCC	x	x	x	x	n	79
CC(C)N(Cc1nccn1C)C(=O)CC1C(=O)NCCN1Cc1ccccc1C(F)(F)F (stereo not given)	n	n	n	n	n	n
Cc1ccc(-c2noc(-c3ccoc3C)n2)cc1	n	n	n	138	n	n
CN(C)S(=O)(=O)c1ccc2c(c1)C(=NNC(N)=O)c1cc(S(=O)(=O)N(C)C)ccc1-2	x	x	x	x	n	n
FC(F)(F)c1nnc(-c2ccccc2)nc1Sc1ccc(Cl)cc1	n	n	n	n	n	48.2
S=c1[nH]nc(-c2ccc(Cl)cc2Cl)n1-c1ccc2c(c1)OCCO2	n	x	x	x	n	n
O=C(NC1CCCCC1)c1n[nH]c2c1CCCCC2	x	x	x	x	x	77.6
COc1ccc(C(=O)Nc2ccc(OCC(F)(F)C(F)F)c(C(F)(F)F)c2)cc1OC	n	n	n	n	n	n
O=C(c1cc(Cl)ccc1Cl)N1CCN(Cc2ccccc2)CC1	x	x	x	x	n	n
SMILES	PPC-1+TRAIL kill	STAT1 inh	STAT3 inh	STAT3 activator	HSP90 refold inh	C8 TRAIL sens
CCCCCCCNC(=O)C1(CC2CC(c3ccc(Cl)cc3)=NO2)CCNCC1 (stereo not given)	x	x	x	x	n	71
COc1ccc(NC(=O)c2sc(SCc3ccccc3)nc2N)cc1	n	n	n	n	n	n
COc1ccc(OC)c(NC(=O)N2CCCC(CNS(=O)(=O)c3cccs3)C2)c1 (stereo not given)	n	n	n	n	n	n
COC(=O)c1ccc(COc2ccc(C)c(C)c2)o1	x	x	x	x	16.7	n
O=C(c1cc(-c2cccc(O)c2)on1)N1CCOCC1	n	n	n	n	n	n
COc1cccc(NC(=O)c2nc(S(C)(=O)=O)ncc2Cl)c1	x	x	x	x	n	66.3
CSc1nnc(NC(=O)c2nc(S(=O)(=O)Cc3ccccc3)ncc2Cl)s1	x	x	x	x	n	82
CCOc1ccc(OCCCC(=O)N2CCN(S(=O)(=O)c3ccccc3C#N)CC2)cc1	x	x	x	x	x	n
COc1ccc2nc(NN=C(C)c3ccccn3)cc(C)c2c1	x	x	x	x	x	69.4
Cc1nn2cc(-c3ccc(-c4ccccc4)cc3)nc2s1	n	n	n	n	n	n
COc1ccc(NC(=O)Nc2ccc3[nH]ccc3c2)cc1	x	x	x	x	x	n
COC(=O)C(C)Oc1ccc(-c2nccc(-c3cccs3)n2)cc1 (stereo not given)	n	n	n	n	n	n
CC(CCc1ccccc1)NC(=O)c1ccc(C(=O)NC(C)CCc2ccccc2)cc1 (stereo not given)	n	n	59.7	n	n	n
CCCCCn1c(NC(=O)c2ccco2)c(S(=O)(=O)c2ccc(C)cc2)c2nc3ccccc3nc21	n	n	n	n	16.4	n
CCCCCOc1ccc(Br)cc1/C(C)=N/NC1=NCCN1	n	n	n	n	n	n
C[C@H](CO)N1C[C@H](C)[C@@H](CN(C)C(=O)NC2CCCCC2)Oc2c(NS(=O)(=O)c3ccccc3)cccc2C1=O	x	x	x	x	x	50.2
CCN(CC)CCCNC(=O)Cn1ccc2ccccc2c1=O	n	n	n	n	n	n
N#C[C@H]1[C@H](c2ccccc2)[C@](C#N)(C(=O)c2ccccc2)[C@@H]2C=Cc3ccccc3N21	n	n	n	133	n	x
O=C(O)c1cccc(-c2noc(-c3cccc(Cl)c3)n2)c1	x	x	x	x	x	62
Cc1nc(-c2ccc(NC(=O)CC(C)C)cc2)cs1	n	n	n	n	n	53
CCn1c2ccccc2c2cc(Nc3cc(C)nc4ncnn34)ccc21	n	n	n	135.6	n	n
COc1ccc(N(C)C(=O)Nc2ccc3c(c2)nnn3C)cc1	n	n	n	n	n	n
COc1ccc(NC(=O)NC23CC4CC(CC(C4)C2)C3)cc1OC	n	n	n	n	n	n
Cc1ccc(Cl)c2c1NC(=O)C2(O)CC(=O)c1ccccc1O (stereo not given)	n	n	n	133	n	n
O=C1c2cccnc2Nc2ccccc2N1CCCF	n	n	n	n	n	n
SMILES	PPC-1+TRAIL kill	STAT1 inh	STAT3 inh	STAT3 activator	HSP90 refold inh	C8 TRAIL sens
CNC(=O)C(=O)NCCc1ccc(Cl)cc1	n	n	n	n	n	n
C/C=C/C=C/C(=O)OC(C)C(=O)Nc1cc([N+](=O)[O-])ccc1OC (stereo not given)	n	n	n	n	n	n
C=CCN1C=CC(=C/C=C(/C#N)C(=O)OCC)C=C1	n	n	n	n	n	49
CN(C(=S)NC(=O)c1ccc(Cl)cc1)C1CCCCC1	x	x	x	x	n	50
Cc1ccc(C)c(/C(O)=C2/C(=O)C(=O)N(CCN3CCOCC3)C2c2ccco2)c1 (stereo not given)	n	n	n	n	n	n
CN(C(=O)Nc1cccc(C(F)(F)F)c1)C1CCCCC1	n	x	x	x	n	n
CC(C)c1nnc(NC(=O)c2nc(S(=O)(=O)Cc3ccccc3)ncc2Cl)s1	x	x	x	x	n	94
